Reference: ChEMBL document CHEMBL5038663, “Probing the Requirements for Dual Angiotensin-Converting Enzyme C-Domain Selective/Neprilysin Inhibition” (J Med Chem, 2022)

Tests used:
Neprilysin = Neprilysin (Homo sapiens, UniProt P08473); test: Inhibition of hGH-8His-NEP expressed in CHO cells preincubated for 15 mins followed by […] peptide substrate addition by fluorescence spectrophotometric analysis; type: cell-based
Outline: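 Secreted glycosylated human NEP ectodomain (hGH-8His fusion) from CHO cells, purified by cobalt affinity. Two-fold inhibitor serial dilution in 50 mM Tris pH 8.3, 0.05% Brij-35, 300 mM NaCl, 10 μM ZnCl₂. Enzyme and inhibitor preincubated 15 min at 22 °C. […] Continuous fluorescence at ex 320/em 405 nm. Triplicates, n ≥ 2 independent experiments.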

Homo sapiens = organism: Homo sapiens; test: Selectivity ratio of Ki for human ACE N-domain expressed in CHO cells to Ki for human ACE C-domain expressed in CHO cells; type: cell-based
Outline: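 Ki for each ACE domain from IC50 by Cheng-Prusoff for competitive inhibition, Ki = IC50/(1 + [S]/Km). […] Ratio taken as N-domain Ki over C-domain Ki.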

[1] = target: T1, Angiotensin-converting enzyme (Homo sapiens, UniProt P12821); test: Inhibition of recombinant human ACE C-domain expressed in CHO cells using Cbz-Phe-His-Leu as substrate preincubated for 15 mins followed by substrate addition and measured after 10 mins by fluorescence spectrophotometric analysis
T1 sequence (P12821 whole entry): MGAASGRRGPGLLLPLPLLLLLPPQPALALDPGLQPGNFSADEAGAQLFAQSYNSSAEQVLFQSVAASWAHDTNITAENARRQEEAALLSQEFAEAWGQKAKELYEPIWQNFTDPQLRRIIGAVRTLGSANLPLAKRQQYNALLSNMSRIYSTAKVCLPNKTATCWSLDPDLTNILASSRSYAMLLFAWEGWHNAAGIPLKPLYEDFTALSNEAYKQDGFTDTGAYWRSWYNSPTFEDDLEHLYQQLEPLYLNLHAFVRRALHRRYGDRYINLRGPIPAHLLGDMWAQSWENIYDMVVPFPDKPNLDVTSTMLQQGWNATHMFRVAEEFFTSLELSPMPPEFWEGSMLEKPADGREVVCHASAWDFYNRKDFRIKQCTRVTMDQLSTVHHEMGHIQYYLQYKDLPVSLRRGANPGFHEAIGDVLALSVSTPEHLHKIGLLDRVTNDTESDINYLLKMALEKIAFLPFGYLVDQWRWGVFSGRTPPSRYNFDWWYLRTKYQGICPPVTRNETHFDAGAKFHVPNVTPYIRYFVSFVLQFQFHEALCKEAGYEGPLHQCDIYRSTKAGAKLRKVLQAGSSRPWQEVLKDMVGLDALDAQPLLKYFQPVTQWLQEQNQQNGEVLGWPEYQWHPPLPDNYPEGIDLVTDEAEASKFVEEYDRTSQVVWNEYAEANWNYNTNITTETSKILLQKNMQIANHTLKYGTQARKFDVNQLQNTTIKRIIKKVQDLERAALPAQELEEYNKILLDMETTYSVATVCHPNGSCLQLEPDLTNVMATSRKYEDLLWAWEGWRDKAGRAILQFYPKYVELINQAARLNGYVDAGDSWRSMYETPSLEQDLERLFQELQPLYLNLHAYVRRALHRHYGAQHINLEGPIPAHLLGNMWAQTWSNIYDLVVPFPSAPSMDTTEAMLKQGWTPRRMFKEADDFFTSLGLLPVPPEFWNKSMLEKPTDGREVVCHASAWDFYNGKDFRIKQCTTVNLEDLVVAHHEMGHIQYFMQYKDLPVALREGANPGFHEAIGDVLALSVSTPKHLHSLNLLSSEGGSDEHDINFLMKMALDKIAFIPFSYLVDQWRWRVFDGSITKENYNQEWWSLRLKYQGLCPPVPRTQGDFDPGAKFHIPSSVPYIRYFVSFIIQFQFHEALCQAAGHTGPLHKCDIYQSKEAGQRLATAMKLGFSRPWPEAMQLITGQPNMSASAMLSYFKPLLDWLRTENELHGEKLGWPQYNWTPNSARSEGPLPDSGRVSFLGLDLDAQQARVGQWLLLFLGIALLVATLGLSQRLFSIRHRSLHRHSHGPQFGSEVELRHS
Outline: (§1)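 Fully glycosylated single-domain human ACE (C-domain D629, N-domain Δ36NJ) from CHO cells. Two-fold inhibitor dilution in 100 mM potassium phosphate pH 8.3, 300 mM NaCl, 10 μM ZnCl₂. Preincubation 15 min at 22 °C. 10 min at 37 °C, stopped with NaOH/o-phthalaldehyde, then HCl. Triplicates, n ≥ 2 independent experiments.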

[2] = target: T1, Angiotensin-converting enzyme; test: Inhibition of recombinant human ACE N-domain expressed in CHO cells using Cbz-Phe-His-Leu as substrate preincubated for 15 mins followed by substrate addition and measured after 10 mins by fluorescence spectrophotometric analysis; outline: as §1

Neprilysin, sequence (P08473 whole entry, the tested form may be a part): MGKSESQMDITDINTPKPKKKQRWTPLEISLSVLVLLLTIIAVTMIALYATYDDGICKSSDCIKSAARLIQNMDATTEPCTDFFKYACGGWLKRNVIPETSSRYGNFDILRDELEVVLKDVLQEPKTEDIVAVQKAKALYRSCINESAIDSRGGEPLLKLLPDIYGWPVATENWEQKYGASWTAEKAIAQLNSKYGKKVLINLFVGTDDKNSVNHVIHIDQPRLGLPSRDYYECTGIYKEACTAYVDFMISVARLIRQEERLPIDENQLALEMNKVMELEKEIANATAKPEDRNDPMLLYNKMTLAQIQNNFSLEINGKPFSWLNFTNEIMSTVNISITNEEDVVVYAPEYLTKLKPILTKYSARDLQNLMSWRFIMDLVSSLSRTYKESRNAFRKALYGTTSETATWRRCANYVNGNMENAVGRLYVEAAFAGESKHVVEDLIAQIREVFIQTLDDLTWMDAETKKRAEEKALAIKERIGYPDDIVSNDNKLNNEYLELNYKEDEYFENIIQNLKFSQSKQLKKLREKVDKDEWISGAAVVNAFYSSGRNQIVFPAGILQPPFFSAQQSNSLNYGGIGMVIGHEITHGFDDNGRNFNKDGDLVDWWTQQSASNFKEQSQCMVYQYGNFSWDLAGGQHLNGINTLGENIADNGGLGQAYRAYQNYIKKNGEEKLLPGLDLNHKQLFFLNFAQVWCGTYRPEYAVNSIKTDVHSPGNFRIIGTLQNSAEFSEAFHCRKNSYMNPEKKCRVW

Row | Ki (Neprilysin) | Ki [1] | Ki [2] | SMILES | Ratio Ki (Homo sapiens)
1 | > 50000 nM | 440 nM | 3400 nM | Cc1ccc([C@H]2CC[C@@H](C(=O)O)N2C(=O)CN[C@@H](CCc2ccccc2)C(=O)O)cc1 | 8
2 | > 150000 nM | 9 nM | 1700 nM | NCCCC[C@H](N[C@@H](CCc1ccccc1)C(=O)O)C(=O)N[C@@H](Cc1c[nH]c2ccccc12)C(=O)O | 189
3 | 19000 nM | 100 nM | 3790 nM | CCCC[C@H](N[C@@H](CCc1ccccc1)C(=O)O)C(=O)N[C@@H](Cc1c[nH]c2ccccc12)C(=O)O | 37
4 | 600 nM | 35 nM | 120 nM | CCCC[C@H](N[C@@H](CCc1ccccc1)C(=O)O)C(=O)N[C@@H](Cc1ccc(O)cc1)C(=O)O | 3.5
